We go through one compound from ChEMBL document CHEMBL4706499, “PTG-0861: A novel HDAC6-selective inhibitor as a therapeutic strategy in acute myeloid leukaemia” (Eur J Med Chem, 2020).

Structures are written as SMILES.

Series [1] in a line: Half life in mouse hepatocytes measured after 120 mins by LC/MS/MS method. It counts as ADME, cell-based, Hepatocyte.
Series [2] addresses T1, Protein deacetylase HDAC6 (Homo sapiens, UniProt Q9UBN7).
T1 sequence (Q9UBN7 whole entry): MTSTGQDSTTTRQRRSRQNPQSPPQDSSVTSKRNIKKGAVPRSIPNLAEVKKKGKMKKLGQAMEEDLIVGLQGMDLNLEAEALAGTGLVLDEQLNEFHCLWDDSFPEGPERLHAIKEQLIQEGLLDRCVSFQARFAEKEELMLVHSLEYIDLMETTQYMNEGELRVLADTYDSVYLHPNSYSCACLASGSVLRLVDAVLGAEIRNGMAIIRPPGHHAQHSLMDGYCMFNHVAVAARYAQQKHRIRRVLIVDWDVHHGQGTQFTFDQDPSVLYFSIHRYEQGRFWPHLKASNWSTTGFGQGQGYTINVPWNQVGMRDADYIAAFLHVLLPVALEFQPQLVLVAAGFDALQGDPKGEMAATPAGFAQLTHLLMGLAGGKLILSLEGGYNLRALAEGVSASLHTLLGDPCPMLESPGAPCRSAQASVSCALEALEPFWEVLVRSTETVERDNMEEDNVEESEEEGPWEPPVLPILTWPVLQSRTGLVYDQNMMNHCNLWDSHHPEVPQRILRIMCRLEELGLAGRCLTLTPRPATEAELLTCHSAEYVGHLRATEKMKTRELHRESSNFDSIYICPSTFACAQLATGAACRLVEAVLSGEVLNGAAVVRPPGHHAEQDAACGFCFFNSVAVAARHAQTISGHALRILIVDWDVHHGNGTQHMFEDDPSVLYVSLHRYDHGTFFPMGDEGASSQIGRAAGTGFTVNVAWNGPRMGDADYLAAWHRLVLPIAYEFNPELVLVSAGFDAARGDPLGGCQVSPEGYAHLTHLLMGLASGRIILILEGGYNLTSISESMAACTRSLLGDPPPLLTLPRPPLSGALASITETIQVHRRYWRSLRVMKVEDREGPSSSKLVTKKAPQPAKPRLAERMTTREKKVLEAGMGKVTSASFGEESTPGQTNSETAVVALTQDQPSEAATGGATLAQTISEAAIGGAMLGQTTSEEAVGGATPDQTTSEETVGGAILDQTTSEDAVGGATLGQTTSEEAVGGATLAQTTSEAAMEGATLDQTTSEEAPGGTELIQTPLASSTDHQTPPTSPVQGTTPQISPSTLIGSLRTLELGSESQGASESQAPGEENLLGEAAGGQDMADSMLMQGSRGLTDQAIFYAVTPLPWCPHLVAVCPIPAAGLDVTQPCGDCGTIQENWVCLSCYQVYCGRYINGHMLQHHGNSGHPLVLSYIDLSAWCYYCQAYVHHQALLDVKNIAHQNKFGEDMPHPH
Put plainly: Inhibition of HDAC6 in human HeLa cells assessed by deacetylation measured after 15 mins by ELISA. The class given is cell-based. Put shortly:
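ELISA activity assay using HeLa-derived active HDAC6 coated on plates. A range of inhibitor concentrations was incubated with the enzyme, and deacetylation activity was monitored over time, with a 0.25 h read. The IC50 was taken from the inhibition profile.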

The nature of series [3]: Glutathione reactivity at pH 7.4 assessed as compound remaining measured by LC-MS/MS method. The class given is physicochemical.
Series [4] in a line: AUC (last) in CD1 mouse at 20 mg/kg, ip measured after 24 hrs by LC/MS/MS method. The class given is ADME, organism-based. On the set-up: route intraperitoneal, dose 20 mg/kg, time 24 hrs. Particulars: in vivo.
A short description of series [5]: Cytotoxicity against human MRC9 cells measured after 72 hrs by spectrophotometer method. It counts as cell-based. The conditions noted are these: MRC9, 72 h.
The test system of series [6] is MV4-11. Put plainly: Induction of apoptosis in human MV4-11 cells assessed as viable cells at 0.25 microM measured after 18 hrs by Annexin V/Propidium iodide stain based Flow cytometry assay (reference value: 53.27%). The class given is functional. The conditions noted are these: read-out: Activity.
Series [7] concerns MV4-11. Put plainly: Induction of apoptosis in human MV4-11 cells assessed as viable cells at 4 microM measured after 18 hrs by Annexin V/Propidium iodide stain based Flow cytometry assay (reference value: 53.27%). The class given is functional. The conditions noted are these: read-out: Activity. (A flow cytometer gives signals particle by particle.)
The subject of series [8] is MV4-11. In words: Induction of apoptosis in human MV4-11 cells assessed as late apoptotic cells at 4 microM measured after 18 hrs by Annexin V/Propidium iodide stain based Flow cytometry assay (reference value: 4.91%). It counts as functional.
A further series relates to HUVEC. In words: Cytotoxicity against human HUVEC cells measured after 72 hrs by spectrophotometer method. It counts as cell-based.
Series [9] concerns MV4-11. In words: Induction of apoptosis in human MV4-11 cells assessed as late apoptotic cells at 0.5 microM measured after 18 hrs by Annexin V/Propidium iodide stain based Flow cytometry assay (reference value: 4.91%). The class given is functional.
For series [10], the system named is MV4-11. In words: Induction of apoptosis in human MV4-11 cells assessed as early apoptotic cells at 1 microM measured after 18 hrs by Annexin V/Propidium iodide stain based Flow cytometry assay (reference value: 1.7%). It counts as functional.
Series [11] is described as follows: AUC (infinity) in CD1 mouse at 20 mg/kg, ip measured after 24 hrs by LC/MS/MS method. It counts as ADME, organism-based. On the set-up: route intraperitoneal, dose 20 mg/kg, time 24 hrs. Particulars: in vivo.
The test system of series [12] is MV4-11. Put plainly: Induction of apoptosis in human MV4-11 cells assessed as early apoptotic cells at 0.5 microM measured after 18 hrs by Annexin V/Propidium iodide stain based Flow cytometry assay (reference value: 1.7%). The class given is functional.
The nature of series [13]: Selectivity ratio of IC50 for full length recombinant human HDAC3 to IC50 for full length recombinant human HDAC6.
In another series the test system is Fibroblast. Put plainly: Cytotoxicity against pooled human fibroblasts measured after 72 hrs by spectrophotometer method. It counts as cell-based.
Series [14] has as its target T2, Polyamine deacetylase HDAC10 (Homo sapiens, UniProt Q969S8).
T2 sequence (Q969S8 whole entry): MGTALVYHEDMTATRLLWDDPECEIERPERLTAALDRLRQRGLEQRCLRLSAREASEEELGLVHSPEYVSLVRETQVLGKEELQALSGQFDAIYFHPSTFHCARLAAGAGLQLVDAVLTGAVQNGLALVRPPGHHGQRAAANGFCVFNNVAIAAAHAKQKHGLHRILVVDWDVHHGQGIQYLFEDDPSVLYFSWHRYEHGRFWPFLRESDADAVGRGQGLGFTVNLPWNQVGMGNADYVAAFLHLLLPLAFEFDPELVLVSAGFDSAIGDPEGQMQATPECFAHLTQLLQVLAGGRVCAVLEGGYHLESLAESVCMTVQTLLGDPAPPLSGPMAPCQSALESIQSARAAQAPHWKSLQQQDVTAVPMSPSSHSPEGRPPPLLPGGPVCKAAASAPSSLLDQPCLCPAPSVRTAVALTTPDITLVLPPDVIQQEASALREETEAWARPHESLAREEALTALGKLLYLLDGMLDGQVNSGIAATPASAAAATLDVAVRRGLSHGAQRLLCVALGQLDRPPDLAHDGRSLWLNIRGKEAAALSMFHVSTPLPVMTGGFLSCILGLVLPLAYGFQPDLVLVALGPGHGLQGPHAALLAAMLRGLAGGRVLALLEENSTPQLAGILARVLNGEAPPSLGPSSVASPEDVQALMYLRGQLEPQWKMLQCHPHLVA
Put plainly: Inhibition of recombinant full length human HDAC10 expressed in SF9 baculovirus using FAM- labelled acetylated peptide as substrate measured by Electrophoretic mobility shift assay. Background: A gel shift assay detects complexes by their altered migration in electrophoresis.

As usually defined, the half-life is the time needed for the level to fall by half in the phase considered. Low values mean rapid decline, high ones slow decline. In general, IC50 refers to the point on the concentration scale where inhibition reaches its midpoint. By AUC(0-t) is commonly meant the area under the concentration-time curve up to a stated or last time point. A higher AUC(0-t) goes with high exposure. Broadly, the AUC(0-inf) is the area under the concentration-time curve extrapolated to infinity. Read a low AUC(0-inf) as low exposure. The compound `O=C(NO)c1ccc(CNC(=O)c2c(F)c(F)c(F)c(F)c2F)cc1` yielded a half-life in [1] of 50.9 min. In addition, the half-inhibitory concentration (IC50) in [2] was 0.59 µM; in series [5], greater than 50 µM; in the series with HUVEC, 10.3 µM; in the series with Fibroblast, 14.6 µM; in series [14] it was greater than 1 µM. In addition, the Stabilty in series [3] was found to be 100%. In addition, in series [4], the exposure AUC(0-t) at 24 h came to 190 ng·h/mL. Further, in the series with MV4-11 [6], the viability at 0.25 µM came to 52.3%. In addition, the viability at 4 µM with MV4-11 [7] is 17.9%. The Activity in the series with MV4-11 [8] is 41%; with MV4-11 [9], 7.46%; with MV4-11 [10] it was 4.27%; in the series with MV4-11 [12], 2.87%. The compound also yielded an AUC(0-inf) in [11] of 219 ng·h/mL. Further, in series [13], the Ratio IC50 came out at 36.3.
